From PubChem BioAssay AID504649 (Molecular Libraries Program, Specialized Chemistry Center, …, 2011)
Calls of active or inactive are those of the source.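 How the source made its calls: active means half-maximal inhibitory concentration IC50 of 10 µM or lower; inactive means the rest.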

Target: Transitional endoplasmic reticulum ATPase (Homo sapiens) (UniProt P55072)
Test: blockers of VCP-dependent reporter clearance – imaging, HeLa, UbG76V-GFP, round 3, SAR follow-up (AID 504649)
Conditions: HeLa UbG76V-GFP degradation; for inhibition: at 20 µM (top of the series)
Method in brief: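 Material: UbG76V-GFP reporter HeLa cells / Signal: imaged GFP fluorescence intensity, ~500 cells / Also added: MG132 4 µM reporter pre-load, removed before chase / Times: MG132 pre-treatment 1 h, GFP imaging 70–170 min into chase / Read-out basis: IC50 from percent DMSO decay rate constant / Buffer or medium: DMEM with 2.5% FBS plus cycloheximide 50 µg/mL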

Transitional endoplasmic reticulum ATPase (Homo sapiens), sequence (P55072 whole entry, looked up): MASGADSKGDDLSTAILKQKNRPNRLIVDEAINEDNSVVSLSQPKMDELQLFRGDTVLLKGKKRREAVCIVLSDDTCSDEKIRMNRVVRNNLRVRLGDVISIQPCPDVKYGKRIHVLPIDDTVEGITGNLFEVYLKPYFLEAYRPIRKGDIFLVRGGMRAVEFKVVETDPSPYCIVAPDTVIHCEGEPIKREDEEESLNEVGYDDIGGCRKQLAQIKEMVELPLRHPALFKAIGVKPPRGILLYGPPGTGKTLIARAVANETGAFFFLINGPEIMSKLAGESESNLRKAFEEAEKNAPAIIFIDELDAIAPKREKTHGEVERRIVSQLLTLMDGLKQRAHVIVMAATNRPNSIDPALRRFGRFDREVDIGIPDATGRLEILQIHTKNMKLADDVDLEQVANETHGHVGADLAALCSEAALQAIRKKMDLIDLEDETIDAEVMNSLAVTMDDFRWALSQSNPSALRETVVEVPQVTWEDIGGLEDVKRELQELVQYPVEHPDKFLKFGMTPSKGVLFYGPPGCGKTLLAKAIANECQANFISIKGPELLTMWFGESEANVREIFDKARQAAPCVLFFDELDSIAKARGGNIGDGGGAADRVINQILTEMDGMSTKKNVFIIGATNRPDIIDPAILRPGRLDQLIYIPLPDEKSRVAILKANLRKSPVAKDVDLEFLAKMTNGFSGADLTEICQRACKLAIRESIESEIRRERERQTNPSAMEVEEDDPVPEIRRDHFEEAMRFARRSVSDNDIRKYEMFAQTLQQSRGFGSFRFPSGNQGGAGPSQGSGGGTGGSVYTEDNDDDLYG

Compound | IC50 | inhibition
COc1cccc2c(NCc3ccccc3)nc(NCc3cncs3)nc12 | inactive | –
Nc1nc2ccccc2n1-c1nccc(NCc2ccccc2)n1 | inactive | –
Clc1ccccc1-c1nc(N2CCCc3ccccc32)c2ccccc2n1 | inactive | –
COc1cccc2c(NCc3ccccc3)nc(N3CCN(C)c4ccccc43)nc12 | 7.8 µM | –
COc1cccc2c(NCc3ccccc3)nc(NC(N)=O)nc12 | – | inactive
COc1cccc2c(NCc3ccccc3)nc(-n3c(N)nc4cc(Cl)c(Cl)cc43)nc12 | > 20 µM (inactive) | –
COc1cccc2c(NCc3ccccc3)nc(Nc3nc4ccccc4n3C)nc12 | 7.8 µM | –
COc1cccc2c(NCc3ccccn3)nc(N3CCNc4ccccc43)nc12 | inactive | –
COc1cccc2c(NCc3cccc(N(C)C)c3)nc(N3CCOc4ccccc43)nc12 | inactive | –
COc1cccc2c(NCC3CCCCC3)nc(N3CCOc4ccccc43)nc12 | 8.2 µM | –
COc1cccc2c(NCc3ccccc3)nc(-n3c(N)nc4cc(C)c(C)cc43)nc12 | – | inactive
CN(c1ccccc1)c1nc(NCc2ccccc2)c2ccccc2n1 | 9.2 µM | –
COc1cccc2c(NCc3ccccn3)nc(N3CCOc4ccccc43)nc12 | inactive | –
COc1ccc(-c2cccc3c(NCc4ccccc4)nc(N4CCOc5ccccc54)nc23)cc1 | 9 µM | –
COc1cccc2c(NCc3ccccc3)nc(-n3cnc4ccccc43)nc12 | – | inactive
c1ccc2c(c1)OCCN2c1nc(N2CCOc3ccccc32)c2ccccc2n1 | 8.1 µM | –
Cc1nc(N2CCOc3ccccc32)nc(NCc2ccccc2)c1C | inactive | –
CC(C)Nc1nc(Nc2cccc(Cl)c2)nc2ccccc12 | inactive | –
Oc1cccc2c(NCc3ccccc3)nc(N3CCOc4ccccc43)nc12 | 7.7 µM | –
COc1cccc2c(NCc3ccccc3)nc(N3CCN(C(C)=O)CC3)nc12 | > 20 µM (inactive) | –
N#CCOc1cccc2c(NCc3ccccc3)nc(N3CCOc4ccccc43)nc12 | 7.7 µM | –
COc1cccc2c(NCc3ccccc3)nc(N3CCN(C(C)=O)c4ccccc43)nc12 | 8 µM | –
COc1cccc2c(NCc3ccccc3)nc(N(C)Cc3ccccc3)nc12 | > 20 µM (inactive) | –
COc1cccc2c(NCc3ccccc3)nc(Nc3nc4ccccc4s3)nc12 | inactive | –
COc1cccc2c(NCc3cncs3)nc(N3CCOc4ccccc43)nc12 | > 20 µM (inactive) | –

Next, values leading:

IC50 | inhibition | Compound
7.3 µM | – | COc1cccc2c(NCc3ccc(O)cc3)nc(N3CCOc4ccccc43)nc12
3.3 µM | – | COc1cccc2c(NCc3ccccc3)nc(N3CCOc4ccccc43)nc12
0.96 µM | – | COc1ccc2c(c1)nc(N)n2-c1nc(NCc2ccccc2)c2cccc(OC)c2n1
0.9 µM | – | COc1cccc2c(NCc3ccccc3)nc(-n3c(N)nc4ccccc43)nc12
3.5 µM | – | c1ccc(CNc2nc(N3CCOc4ccccc43)nc3c2CCCC3)cc1
4.2 µM | – | COc1cccc2c(NCc3ccccc3)nc(NCC3CCCCC3)nc12
2.6 µM | – | COc1cccc2c(NCc3ccccc3)nc(-n3c(N)nc4c(C)cccc43)nc12
6 µM | – | COc1cccc2c(NCc3ccccc3O)nc(N3CCOc4ccccc43)nc12
3 µM | – | COc1cccc2c(NCc3cccs3)nc(N3CCOc4ccccc43)nc12
5 µM | – | c1ccc(CNc2nc(N3CCOc4ccccc43)nc3c(-c4ccccc4)cccc23)cc1
7.1 µM | – | COc1cccc2c(NCc3ccccc3)nc(Nc3cc(C)cc(F)c3)nc12
1.8 µM | – | COc1cccc2c(NCc3ccccc3)nc(NCc3cccs3)nc12
6.4 µM | – | c1ccc(CNc2nc(N3CCOc4ccccc43)nc3ccsc23)cc1
1.8 µM | – | Nc1nc2ccccc2n1-c1nc2c(c(NCc3ccccc3)n1)CCCC2
4.5 µM | – | COc1cccc2c(NCc3ccccc3N(C)C)nc(N3CCOc4ccccc43)nc12
2.8 µM | – | COc1cccc2c(NCc3ccccc3)nc(Nc3ccccc3O)nc12
2.9 µM | – | Nc1nc2ccccc2n1-c1nc(NCc2ccccc2)c2ccccc2n1
3.7 µM | – | COc1cccc2c(NCc3ccccc3)nc(N3CCNc4ccccc43)nc12
6.5 µM | – | COCCOc1cccc2c(NCc3ccccc3)nc(N3CCOc4ccccc43)nc12
5.4 µM | – | COc1cccc2c(NCc3ccccc3)nc(-n3c(N)nc4c(F)cccc43)nc12
6.8 µM | – | COc1cccc2c(NCc3ccccc3)nc(-n3c(N)nc4cc(F)ccc43)nc12
5.3 µM | – | CCN(CC)CCOc1cccc2c(NCc3ccccc3)nc(N3CCOc4ccccc43)nc12
4.8 µM | – | COc1cccc2c(NCc3ccccc3)nc(Nc3cccc(F)c3)nc12
3.8 µM | – | OCCOc1cccc2c(NCc3ccccc3)nc(N3CCOc4ccccc43)nc12
2.5 µM | – | COc1cccc2c(NCc3ccccc3)nc(-n3c(N)nc4cc(C)ccc43)nc12
2.1 µM | – | COc1cccc2c(NCc3ccccc3)nc(NC(C)c3ccccc3)nc12 (stereo not given)
7 µM | – | c1ccc(CNc2nc(N3CCc4ccccc4C3)nc3ccccc23)cc1
5 µM | – | COc1cccc2c(NCc3ccccc3)nc(-n3c(=O)oc4ccccc43)nc12
3.7 µM | – | COc1cccc2c(NCc3ccc(F)cc3)nc(N3CCOc4ccccc43)nc12
5.4 µM | – | COc1cccc2c(NCc3ccccc3)nc(Nc3cccc(Cl)c3)nc12
